Sampled rows, rich in hits. Any-hit rate of the full collection: about 4.1%.
KCNQ1 block: human KCNQ1 channel inhibition; B-score at 10 µM; AID 2642; CHO-K1 KCNQ1, FluxOR thallium flux fluorescence; hits give high values; 1.3% of 310,000 active; P51787;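 active means compounds whose thallium flux B-score, printed positive for inhibition, exceeds three library SD while starting fluorescence stays within three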;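 further: channel opened by potassium depolarization with thallium stimulus after 20 min compound exposure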
KCNK3 block: human KCNK3 channel inhibition, primary screen; CHO-KCNK3 thallium flux, FluxOR fluorescence; hits give low values; 0.84% of 340,000 active; O14649; B-score at 10 µM;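 active means B-score under library mean minus 4 SD, starting fluorescence ratio at most library mean plus 5 SD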;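 further: more negative B-score means stronger inhibition of thallium flux through KCNK3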
KCNQ1 pot: potentiates or activates the human KCNQ1 potassium channel; B-score at 10 µM; AID 2648; CHO-K1 KCNQ1, thallium flux FluxOR fluorescence; hits give high values; 0.35% of 310,000 active; P51787;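 active means fluorescence ratio B-score, a plate-corrected score, at least three library SD, with initial intensity B-score within 5 SD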
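System: CHO-K1 cells stably expressing KCNQ1 / Medium: assay buffer for compound exposure, DMSO matched across wells / Reagent: thallium- and potassium-containing depolarizing buffer / Compound: one concentration, matched DMSO / Incubation: 20 min compound pretreatment at room temperature / Measured by: kinetic FluxOR fluorescence, 10 s baseline plus 110 s post-stimulus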
KCNK9 block: blocks the human KCNK9 two-pore domain potassium channel; HEK293 KCNK9, FluxOR thallium flux fluorescence; hits give low values; 1.2% of 310,000 active; AID 488922; B-score at 10 µM;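 active means ratio B-score over 3 SD below the library mean, with starting fluorescence within 5 SD of its mean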;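 further: negative B-score means less thallium flux so channel inhibition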
Target sequence (Q9NPC2 whole entry, looked up, the tested form may be a part): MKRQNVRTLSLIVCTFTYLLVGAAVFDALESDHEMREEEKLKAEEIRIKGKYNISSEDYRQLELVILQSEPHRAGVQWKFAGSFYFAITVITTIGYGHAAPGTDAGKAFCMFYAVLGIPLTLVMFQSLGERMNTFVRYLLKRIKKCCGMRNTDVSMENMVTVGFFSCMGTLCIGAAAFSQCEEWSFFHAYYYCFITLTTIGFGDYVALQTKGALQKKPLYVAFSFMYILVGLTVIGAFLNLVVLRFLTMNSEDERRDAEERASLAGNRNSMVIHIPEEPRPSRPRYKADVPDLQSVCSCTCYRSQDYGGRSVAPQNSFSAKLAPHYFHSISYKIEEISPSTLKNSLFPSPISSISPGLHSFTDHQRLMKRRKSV
Cl transport mod: modulators of human KCC2 chloride dependent transport; Q9H2X9; KCC2 cells, thallium flux FluoZin-2 fluorescence; B-score of Tl+ flux slope (higher = more flux/activation; lower = inhibition) at 10 µM; 2.2% of 190,000 active; AID 1456;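 active means thallium flux slope and its plate-corrected score both differing from the plate sample mean at a set confidence after two filtering rounds, in either direction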;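 further: slope of fluorescence scaled to starting intensity during 10 to 20 s after thallium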
hERG rescue: hERG (human) protection from proarrhythmic block; Q12809; CHO-hERG, FluxOR thallium flux, dofetilide IC70 present; activation (rescue from dofetilide block), less the hit threshold, % at 10 µM; 0.51% of 310,000 active; AID 1511;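 active means activation above the mean of controls blocked by dofetilide plus 5 SD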;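 further: thallium influx through hERG after potassium depolarization seen as dye fluorescence rise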
Active calls of the source: *; i = inactive; . = no result given.

SMILES	KCNQ1 block	KCNK3 block	KCNQ1 pot	KCNK9 block	Cl transport mod	hERG rescue
COc1ccc(CCN(CC(=O)NC2CCCC2)C(=O)CCC(=O)Nc2cc(C)on2)cc1OC	i	i	i	i	0.00261	0.5
Cc1nn(C)cc1CN(C)Cc1c(C(=O)N(C)Cc2ccccc2)nc2ccccn12	i	i	i	i	0.201	6.5*
CC(C)CSc1n[nH]c(N)n1	i	i	i	i	1.67	-3.2
COC(=O)c1c(C)oc(C)c1S(=O)(=O)NCc1ccc(OC)cc1	i	i	i	i	0.458	-2.6
CCN(CC)c1ccc(C(=O)NC(=S)N2CCN(Cc3ccc4c(c3)OCO4)CC2)cc1	i	i	i	i	16.6*	-8.3
COc1ccc(OCC(=O)NC(=S)Nc2ccc(N3CCOCC3)c(Cl)c2)cc1	i	i	13*	i	35.8*	-8.6
N#C/C(=C\c1ccccc1[N+](=O)[O-])C(=O)NCc1ccccc1	6*	i	i	i	0.139	-15.1
OCC[C@H]1C[C@@H](O)[C@H](O)[C@@]2(CCCc3ccccc3O2)O1	.	i	.	.	.	.
O=C(Nc1ccc(F)cc1)Nc1cnccn1	i	i	i	i	.	-5.3
Nc1ccn(Cc2ccccc2)n1	i	i	i	i	-0.0341	41.0*
CN(c1ccccc1)c1nc(N)c([N+](=O)[O-])c(Nc2ccccc2F)n1	i	i	i	-6.89*	.	-2.9
COc1ccccc1N=Cc1c(C)[nH]n(-c2ccc(C)cc2C)c1=O	i	i	i	i	-0.797	-20.6
COc1ccc(NC2CCCN(C(=O)c3ccc(C(C)=O)cc3)C2)cc1 (centres undefined)	i	i	i	i	.	-10.6
CCOc1cccc(C(=O)Nc2ccc3[nH]ncc3c2)c1	i	i	i	i	.	4.9*
C=CCOc1ccc2c(c1)C(=NO)c1cc(OCC=C)ccc1-2	i	i	i	-7.75*	.	-0.6
Cc1ccccc1C(=O)NNC(=S)NC(=O)COc1ccccc1	i	i	i	i	19.5*	-9.8
CC(=O)OCCCNc1cc(Sc2nc3ccccc3s2)c2nonc2c1[N+](=O)[O-]	i	i	i	i	0.471	-11.4
Cc1ccc(OCC(=O)NNC(=S)NC(=O)c2cccs2)c(C)c1	i	i	34*	i	.	-16.1
Clc1ccc(OCCn2ccnc2)c2ccccc12	6*	i	i	i	.	-18.8
COc1ccc(-c2cccc(NS(=O)(=O)c3cc([N+](=O)[O-])ccc3Cl)c2)nn1	i	i	i	i	.	-4.4
COc1ccc(-c2cc(N)n(S(=O)(=O)c3c(F)c(F)c(F)c(F)c3F)n2)cc1OC	i	-10.6*	8*	i	.	-36.3
C=CCNC(=O)C(C#N)c1nc2ccccc2nc1N1CCCCCC1 (centres undefined)	6*	i	i	i	.	-11.5
CCOC(=O)c1sc(NC(=O)c2ccccc2C(=O)O)c(C(=O)OCC)c1C	i	i	8*	i	.	-2.0
CCOC(=O)c1c(CSc2ccc(C)cc2)n(C)c2cc(Br)c(O)c(CN(C)C)c12	i	i	i	i	.	-27.8
COc1ccc(C2NN=C(c3ccc(C)cc3)S2)cc1OC (centres undefined)	i	i	i	i	.	-6.6
N#CCC(=O)Nc1ncn(Cc2ccccc2Cl)n1	i	i	i	i	-1.24	-6.4
O=C1c2ccccc2C(=O)N1Cc1nc2ccccc2c(=O)n1CCCn1ccnc1	i	i	i	i	0.185	9.8*
CCn1nc(NC(C)=O)c2cc3ccc(C)cc3nc21	i	i	i	i	.	-5.0
CC1CC(Nc2ccccc2)c2ccccc2N1C(=O)c1ccncc1 (centres undefined)	i	i	i	i	-0.889	-8.9
NCCSC1CC(=O)N(Cc2ccc(F)cc2)C1=O (centres undefined)	i	i	i	i	-0.00713	-11.5
